Results on 18 compounds are retold here after ChEMBL document CHEMBL3425499, “Iridoid glycosides from Barleria lupulina” (J Nat Prod, 2015).

Series [1] in a line: Antioxidant activity assessed as DPPH free radical scavenging activity measured as decoloration of a MeOH solution after 10 mins by spectrophotometry. In kind it is physicochemical. The gist of the method: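 Compounds were dissolved in MeOH at various concentrations and mixed with a methanolic DPPH solution. Mixtures were held 10 min in the dark, then remaining DPPH was read as absorbance at 517 nm. Scavenging was calculated against a blank of DPPH plus solvent, taken as 100%.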
On the technique in general: Loss of DPPH colour is used to gauge radical scavenging.

A further series concerns NIH3T3. The series is described as follows: Cytotoxicity against mouse NIH/3T3 cells assessed as growth inhibition at 20 ug/ml after 72 hrs by CyQuant assay.
The next series deals with U-251. The series is described as follows: Cytotoxicity against Stat3-activated human U251MG cells assessed as growth inhibition at 20 ug/ml after 72 hrs by CyQuant assay. In kind it is functional, cell-based. A digest of the protocol:
(§1)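 Cells were seeded at 1000 per well and grown 24 h. They were then exposed to 20 μg/mL compound for 72 h. Viability was measured by the CyQuant assay following the kit instructions and expressed relative to DMSO-treated control cells.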

For another series, the system named is MDA-MB-231. The series is described as follows: Cytotoxicity against Stat3-activated human MDA-MB-231 cells assessed as growth inhibition at 20 ug/ml after 72 hrs by CyQuant assay. In kind it is functional, cell-based. A digest of the protocol:
as §1

Converted amounts (≈) assume the structure as drawn. The source made the active and inactive calls. The calls are words filed in the database; no cut-off is given here.

By IC50 is commonly meant the point on the concentration scale where inhibition reaches its midpoint. Take `COC(=O)C1=CO[C@@H](O[C@@H]2O[C@H](CO)[C@@H](O)[C@H](O)[C@H]2O)[C@H]2[C@@H]1[C@H](OC(=O)/C=C/c1ccc(O)cc1)C[C@]2(C)OC(C)=O`: the IC50 in series [1] worked out at 486.5 µg/mL (≈ 818 µM).

For the compound `COC(=O)C1=CO[C@@H](O[C@@H]2O[C@H](CO)[C@@H](O)[C@H](O)[C@H]2O)[C@H]2[C@@H]1[C@H](OC(C)=O)C[C@]2(C)O`, the IC50 in series [1] was found to be 286.4 µg/mL (≈ 639 µM). In addition, the inhibition result in the series on NIH3T3, in the series with U-251 and in the series on MDA-MB-231 was “inactive” in each case.

Take `COC(=O)C1=CO[C@@H](O[C@@H]2O[C@H](CO)[C@@H](O)[C@H](O)[C@H]2O)[C@H]2[C@@H]1[C@H](O)C[C@]2(C)O` [SHANZHISIDE METHYL ESTER]: the IC50 in series [1] came to 97.5 µg/mL (≈ 240 µM). In addition, the inhibition result in the series on NIH3T3, in the series with U-251 and with MDA-MB-231 was “inactive” in each case.

As for `C[C@]1(O)C[C@@H](O)[C@@H]2C(C(=O)O)=CO[C@@H](O[C@@H]3O[C@H](COC=O)[C@@H](O)[C@H](O)[C@H]3O)[C@@H]21`, the inhibition result in the series on NIH3T3, in the series on U-251 and in the series with MDA-MB-231 was “inactive” throughout.

In the case of `COc1ccc(/C=C/C(=O)O[C@@H]2C[C@](C)(OC(C)=O)[C@H]3[C@H](O[C@@H]4O[C@H](CO)[C@@H](O)[C@H](O)[C@H]4O)OC=C(C(=O)O)[C@H]32)cc1`, the inhibition entry in the series with NIH3T3, with U-251 and in the series on MDA-MB-231 was “inactive” throughout.

`CC(=O)O[C@@]1(C)C[C@@H](O)[C@@H]2C(C(=O)O)=CO[C@@H](O[C@@H]3O[C@H](CO)[C@@H](O)[C@H](O)[C@H]3O)[C@@H]21`: the inhibition entry in the series on NIH3T3, with U-251 and in the series on MDA-MB-231 was “inactive” throughout.

With `O=c1c(O)c(-c2ccc(O)c(O)c2)oc2cc(O)cc(O)c12` [QUERCETIN], the IC50 in series [1] amounted to 9.52 µg/mL (≈ 31.5 µM).

`COC(=O)C1=CO[C@@H](O[C@@H]2O[C@H](CO)[C@@H](O)[C@H](O)[C@H]2O)[C@@H]2[C@@](C)(OC(C)=O)CC[C@]12O`: the inhibition entry with NIH3T3, in the series with U-251 and with MDA-MB-231 was “inactive” each time.

For the compound `O=C(O)c1cc(O)c(O)c(O)c1` [GALLIC ACID], the IC50 in series [1] amounted to 2.79 µg/mL (≈ 16.4 µM).

In the case of `C[C@]1(O)CC[C@@H]2C(C(=O)O)=CO[C@@H](O[C@@H]3O[C@H](CO)[C@@H](O)[C@H](O)[C@H]3O)[C@@H]21`, the inhibition result in the series with NIH3T3, in the series on U-251 and with MDA-MB-231 was “inactive” in each case.

For `C[C@]1(O)C[C@@H](OC=O)[C@@H]2C(C(=O)O)=CO[C@@H](O[C@@H]3O[C@H](CO)[C@@H](O)[C@H](O)[C@H]3O)[C@@H]21`, the inhibition entry in the series on NIH3T3, in the series with U-251 and in the series with MDA-MB-231 was “inactive” in each case.

`COC(=O)C1=CO[C@@H](O[C@@H]2O[C@H](CO)[C@@H](O)[C@H](O)[C@H]2O)[C@H]2[C@@H]1[C@H](O)C[C@]2(C)OC(C)=O` [BARLERIN]: in series [1], the IC50 stood at 110.3 µg/mL (≈ 246 µM). Besides, the inhibition result in the series on NIH3T3, with U-251 and in the series with MDA-MB-231 was “inactive” in each case.

`O=C1O[C@H]([C@@H](O)CO)C(O)=C1O` [ASCORBIC ACID]: the IC50 in series [1] turned out to be 7.63 µg/mL (≈ 43.3 µM).

For `COC(=O)C1=CO[C@@H](O[C@@H]2O[C@H](CO)[C@@H](O)[C@H](O)[C@H]2O)[C@H]2[C@@H]1[C@H](OC(C)=O)C[C@]2(C)OC(C)=O`, the inhibition result in the series with NIH3T3, in the series with U-251 and in the series on MDA-MB-231 was “inactive” in each case.

For the compound `COc1ccc(/C=C\C(=O)O[C@@H]2C[C@](C)(OC(C)=O)[C@H]3[C@H](O[C@@H]4O[C@H](CO)[C@@H](O)[C@H](O)[C@H]4O)OC=C(C(=O)O)[C@H]32)cc1`, the inhibition entry in the series with NIH3T3, in the series with U-251 and in the series on MDA-MB-231 was “inactive” throughout.

In the case of `COC(=O)C1=CO[C@@H](O[C@@H]2O[C@H](COC=O)[C@@H](O)[C@H](O)[C@H]2O)[C@H]2[C@@H]1[C@H](O)C[C@]2(C)OC(C)=O`, the inhibition result in the series on NIH3T3, in the series on U-251 and in the series on MDA-MB-231 was “inactive” throughout.

Consider `C[C@]1(O)C[C@@H](O)[C@@H]2C(C(=O)O)=CO[C@@H](O[C@@H]3O[C@H](CO)[C@@H](O)[C@H](O)[C@H]3O)[C@@H]21` [SHANZHISIDE], for which the IC50 in series [1] is 78.6 µg/mL (≈ 200 µM). The inhibition result in the series on NIH3T3, in the series with U-251 and in the series with MDA-MB-231 was “inactive” each time.

As to `COC(=O)C1=CO[C@@H](O[C@@H]2O[C@H](COC=O)[C@@H](O)[C@H](O)[C@H]2O)[C@H]2[C@@H]1[C@H](OC(C)=O)C[C@]2(C)OC(C)=O`, the inhibition result with NIH3T3, with U-251 and with MDA-MB-231 was “inactive” each time.
